Like-named read-outs stand apart in the source and are kept apart here.
Legend:
[1] = cited from earlier work
[2] = Ion-mobility mass spectrometry; format: physicochemical; conditions: IM-MS, 200 μM in water
Atomic force microscopy = format: physicochemical
Method in brief: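 Samples were N-acetyl/C-amide peptides at 200 μM in water, with no buffer, to slow aggregation and limit charge screening. Peptide stocks were made in filtered deionized water, flash-frozen and kept at −80 °C. AFM height images were taken at 1 Hz with 512 × 512 points, fibrils masked and first-order flattened. Each fibril or granular-aggregate height and length is the mean of 20 measurements.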

[3] = system: embryonic rat hippocampal neurons; conditions: Busciglio and co-workers; cited from earlier work

## NFLVHSS
[1]; PDB ID 3FTH
  aggregation strength (class 6 steric zipper): weakly aggregating

## YVVFL
[1]; PDB 4OLR / 4ONK
  aggregation strength (class 6 steric zipper): weakly aggregating

## Ac-Aβ(25–35)-NH2: amphipathic amyloid-β fragment containing the hydrophobic hexapeptide GAIIGL (Ac-GSNKGAIIGLM-NH2; UniProt P05067 696-706, looked up, fragment)
[2]; heteroligomers from 1:1 mixture
  largest oligomers observed: hexamers and nonamers
[2]; indicates extended oligomers
  onset of cross-section deviation from isotropic oligomer model: starting at the trimer stage
Atomic force microscopy; 1 week incubated, 200 μM in water, mixture at 1:1
  aggregates observed by AFM (1 week): abundant fibrillar aggregates
Atomic force microscopy; fresh peptide, in water
  time to fibrillar aggregates: within an hour

## YVVFV
[1]; PDB 4OLR / 4ONK
  aggregation strength (class 6 steric zipper): weakly aggregating

## Aβ(1–40): full length Aβ isoform
[3]
  result compared with Aβ(25–35) effect on neurons: similar

— PMC4174992 (The Journal of Physical Chemistry. B, 2014)
